Bridges are numbered along the chain shown (N, C = ends). Where no end group is shown, it is not given here.
What was measured:
[1] = system: tested Gram-positive bacteria; experiment: Geometric mean of MICs and TI, Gram-positive bacteria; format: cell-based; settings: geometric mean of the MICs against tested Gram-positive bacteria
How it was run: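 Broth dilution against S. aureus NCTC 10788, MRSA NCTC 12493 and E. faecalis NCTC 12697. Overnight cultures subcultured to OD550 0.23 (about 1×10^8 cfu/ml), then diluted to 5×10^5 cfu/ml. Test compound at 1–128 μM, 37 °C, 18 h, growth read at 550 nm. MIC = lowest concentration with no growth. Three independent runs in triplicate. Geometric mean taken across the MICs.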

[2] = Secondary structure analysis by CD spectrometry; format: physicochemical; settings: for α helix (%) NH4AC: 50 µM peptide in 10 mM NH4AC; for α helix (%) NH4AC / α helix (%) TFE: CD 190 to 260 nm, K2D3 estimate; for α helix (%) TFE: 50 µM peptide in 50 % TFE (v/v, in 10 mM NH4AC)
How it was run: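 CD spectra of test compound (final 50 µM) in 10 mM ammonium acetate, in 50 % TFE (v/v, in 10 mM ammonium acetate), or with LPS O26:B6 (100 µM) in 10 mM ammonium acetate. Scanned 190–260 nm at 100 nm/min, 1 nm bandwidth, 0.5 nm data pitch. Helix content estimated with K2D3.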

[3] = system: E. coli 8739, E. coli 13846, and E. coli 2340; experiment: Time-killing kinetic assay; format: cell-based, Escherichia coli
How it was run: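 E. coli at 10^6 CFU/ml mixed with test compound at 1×, 2× or 4× MIC. 10 µl aliquots taken into PBS at 0, 5, 10, 20, 30, 60, 90, 120 and 180 min and plated on agar. Colonies counted after 24 h incubation. Three independent sessions, three replicates each.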

E. coli 2340 [4] = experiment: Salt sensitivity assay; format: cell-based, Escherichia coli; settings: three independent repeats
How it was run: (§1)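 MIC/MBC measured in MHB supplemented with salts, including 150 mM NaCl, 2 mM CaCl₂ or 1 mM MgCl₂. Gram-negative cultures subcultured to OD550 0.4, then diluted to 5×10^5 cfu/ml. Test compound 1–128 μM, 37 °C, 18 h, growth at 550 nm. MBC: wells spotted on agar for 18 h at 37 °C; lowest concentration with no colonies. Three independent repeats.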

tested E. coli strains = experiment: ONPG assay, inner membrane permeabilisation; format: cell-based, Escherichia coli; settings: E. coli 8739
How it was run: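 E. coli grown in LB with 2 % lactose to log phase, then pelleted. Incubated with test compound while absorbance at 460 nm was monitored continuously at 37 °C. Untreated cells, melittin and solvent-only groups included. Three independent runs, three replicates each.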

E. coli 2340 [5] = experiment: In vivo antibacterial study, G. mellonella larvae model; design: species or system Galleria mellonella; settings: five days; 10, 20, 40 mg/kg; ten larvae per group
How it was run: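 Galleria mellonella larvae injected in the last right proleg with E. coli suspension (1×10^7 CFU/ml). Test compound given 1 h later at 10, 20 or 40 mg/kg. Larvae kept at 37 °C for five days, survival scored daily, ten larvae per group. Rifampin 20 mg/kg was the positive control and sterile PBS the negative control. Three independent experiments.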

[6] = system: three tested E. coli strains; experiment: NPN assay, outer membrane permeabilisation; format: cell-based, Escherichia coli; settings: 1 × MIC, 2 × MIC, 4 × MIC; 37 °C, 2 h
How it was run: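 Log-phase E. coli pelleted at 3000g for 10 min and washed three times in 5 mM HEPES pH 7.2 with 5 mM glucose. Resuspended at 1×10^7 CFU/ml with NPN and test compound at 1×, 2× or 4× MIC. Incubated at 37 °C for 2 h, then fluorescence read at […]. Melittin set 100 % and buffer 0 % permeability. Three independent runs.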

E. coli 8739 = experiment: Salt sensitivity assay; format: cell-based, Escherichia coli; settings: three independent repeats
How it was run: as §1

E. coli 13846 = experiment: Salt sensitivity assay; format: cell-based, Escherichia coli; settings: three independent repeats
How it was run: as §1

[7] = system: E. coli plasmid DNA (pBR322); experiment: DNA binding assay; design: species or system Escherichia coli; settings: 100 ng plasmid DNA, 37 °C, 1 h, agarose gel electrophoresis
How it was run: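 Gel retardation: test compound (final 1–32 μM) incubated with 100 ng E. coli plasmid DNA at 37 °C for 1 h. Buffer: 1 mM EDTA, 10 mM Tris-HCl pH 8.0, 5 % glucose, 50 μg/ml BSA, 20 mM KCl. Resolved by agarose gel electrophoresis in 1 × TAE. A known DNA-binding peptide at equal concentrations served as control.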

FFPKVAGVAAKV_KK_FCTISKKC (disulfide) [des-Leu^13, Ala^16-[Lys^4]brevinin−1pl]
GM G+ [1]: 256 µM
α helix (%) NH4AC [2]: 34.65%
α helix (%) TFE [2]: 95.28%

FFPKVAGVAAKVLKKFCTISKKC (disulfide 17-23 (inferred)) [des-Ala^16-[Lys^4]brevinin−1pl]
bacteria eradication at 4 × MIC ([3]; 4 × MIC): almost immediate bacteria eradication upon contact
time to eradicate all cells ([3]; 10^6 CFU/ml, peptide 1 × MIC to 4 × MIC, sampled 0 to 180 min, colony count): ≤ 10 min
time to completely clear the bacteria ([3]; at their MICs, three types of E. coli): ≤ 1 h
GM G+ [1]: 80.63 µM
α helix (%) NH4AC [2]: 31.95%
α helix (%) TFE [2]: 95.28%
α helix content in the presence of LPS ([2]; LPS (O26:B6, 100 µM) in 10 mM NH4AC, CD, K2D3 prediction): 95.44%
MBC (E. coli 2340 [4]; 4 µM FeCl3 in MHB medium): 4 /4
MIC (E. coli 2340 [4]; 4 µM FeCl3 in MHB medium): 4 /4
MBC (E. coli 2340 [4]; 6 µM NH4Cl in MHB medium): 4 /4
MIC (E. coli 2340 [4]; 6 µM NH4Cl in MHB medium): 4 /4
MBC (E. coli 2340 [4]; 8 µM ZnCl2 in MHB medium): 4 /4
MIC (E. coli 2340 [4]; 8 µM ZnCl2 in MHB medium): 4 /4
MBC (E. coli 2340 [4]; 1 mM MgCl2 in MHB medium): 8 /8
MIC (E. coli 2340 [4]; 1 mM MgCl2 in MHB medium): 8 /8
MBC (E. coli 2340 [4]; 2 mM CaCl2 in MHB medium): 16 /16
MIC (E. coli 2340 [4]; 2 mM CaCl2 in MHB medium): 16 /16
MBC (E. coli 2340 [4]; 4.5 mM KCl in MHB medium): 2 /2
MIC (E. coli 2340 [4]; 4.5 mM KCl in MHB medium): 2 /2
MBC (E. coli 2340 [4]; 150 mM NaCl in MHB medium): 4 /4
MIC (E. coli 2340 [4]; 150 mM NaCl in MHB medium): 4 /4
MBC (E. coli 2340 [4]; Control, MHB medium): 4 /4
MIC (E. coli 2340 [4]; Control, MHB medium): 4 /4
changes in OD values in the ONPG assay (release of cytoplasmic beta-galactosidase) (tested E. coli strains): did not induce obvious changes in OD values
survival rate of infected larvae (E. coli 2340 [5]): 90%
outer membrane permeabilisation of the tested E. coli strains [6]: did not induce significant changes
MBC (E. coli 8739; 4 µM FeCl3 in MHB medium): 2 /2
MIC (E. coli 8739; 4 µM FeCl3 in MHB medium): 2 /2
MBC (E. coli 8739; 6 µM NH4Cl in MHB medium): 2 /2
MIC (E. coli 8739; 6 µM NH4Cl in MHB medium): 2 /2
MBC (E. coli 8739; 8 µM ZnCl2 in MHB medium): 2 /2
MIC (E. coli 8739; 8 µM ZnCl2 in MHB medium): 2 /2
MBC (E. coli 8739; 1 mM MgCl2 in MHB medium): 32 /32
MIC (E. coli 8739; 1 mM MgCl2 in MHB medium): 32 /32
MBC (E. coli 8739; 2 mM CaCl2 in MHB medium): 8 /8
MIC (E. coli 8739; 2 mM CaCl2 in MHB medium): 8 /8
MBC (E. coli 8739; 4.5 mM KCl in MHB medium): 2 /2
MIC (E. coli 8739; 4.5 mM KCl in MHB medium): 2 /2
MBC (E. coli 8739; 150 mM NaCl in MHB medium): 4 /4
MIC (E. coli 8739; 150 mM NaCl in MHB medium): 4 /4
MBC (E. coli 8739; Control, MHB medium): 2 /2
MIC (E. coli 8739; Control, MHB medium): 2 /2
MBC (E. coli 13846; 4 µM FeCl3 in MHB medium): 8 /8
MIC (E. coli 13846; 4 µM FeCl3 in MHB medium): 8 /8
MBC (E. coli 13846; 6 µM NH4Cl in MHB medium): 8 /8
MIC (E. coli 13846; 6 µM NH4Cl in MHB medium): 8 /8
MBC (E. coli 13846; 8 µM ZnCl2 in MHB medium): 8 /8
MIC (E. coli 13846; 8 µM ZnCl2 in MHB medium): 8 /8
MBC (E. coli 13846; 1 mM MgCl2 in MHB medium): 16 /16
MIC (E. coli 13846; 1 mM MgCl2 in MHB medium): 16 /16
MBC (E. coli 13846; 2 mM CaCl2 in MHB medium): 64 /64
MIC (E. coli 13846; 2 mM CaCl2 in MHB medium): 64 /64
MBC (E. coli 13846; 4.5 mM KCl in MHB medium): 8 /8
MIC (E. coli 13846; 4.5 mM KCl in MHB medium): 8 /8
MBC (E. coli 13846; 150 mM NaCl in MHB medium): 8
MIC (E. coli 13846; 150 mM NaCl in MHB medium): 4
MBC (E. coli 13846; Control, MHB medium): 4 /4
MIC (E. coli 13846; Control, MHB medium): 4 /4
concentration of complete retardation of plasmid DNA [7]: 16 µM
